Test results reported in ChEMBL document CHEMBL3259710, “C-ring cannabinoid lactones: a novel cannabinergic chemotype” (ACS Med Chem Lett, 2014).

Legend:
Cannabinoid receptor 1 [1] = biological target: T1, Cannabinoid receptor 1 (Rattus norvegicus, UniProt P20272); test: Displacement of [3H]CP55940 from rat brain CB1 receptor
In short: (§1)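 Competition binding against [3H]CP-55,940. CB1 membranes came from rat brain; CB2 membranes came from HEK293 cells expressing mouse or human CB2. Ki was taken from competition curves by nonlinear regression. Three independent experiments were run in duplicate, and Ki is the mean of the three.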

Cannabinoid receptor 2 [2] = biological target: Cannabinoid receptor 2 (Mus musculus, UniProt P47936); test: Displacement of [3H]CP55940 from mouse […] CB2 receptor expressed in HEK293 cells; format: cell-based; in short: as §1
Cannabinoid receptor 1 [3] = biological target: T1, Cannabinoid receptor 1; test: Agonist activity at rat CB1 receptor expressed in HEK293 cells assessed as inhibition of forskolin-induced cAMP level; format: functional, cell-based
Cannabinoid receptor 2 [4] = biological target: Cannabinoid receptor 2 (Homo sapiens, UniProt P34972); test: Displacement of [3H]CP55940 from human […] CB2 receptor expressed in HEK293 cells; format: cell-based; in short: as §1
[5] = Selectivity ratio of Ki for human CB2 receptor to Ki for rat CB1 receptor
[6] = biological target: Cannabinoid receptor 1 (Rattus norvegicus) (UniProt P20272); test: Agonist activity at rat CB1 receptor expressed in HEK293 cells assessed as maximum inhibition of forskolin-induced cAMP level; format: functional, cell-based
[7] = Selectivity ratio of Ki for mouse […] CB2 receptor to Ki for rat CB1 receptor
[8] = Half life in mouse plasma; format: ADME, cell-free
In short: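 The compound was incubated in vitro with mouse plasma to test esterase hydrolysis to its acid metabolite. Half-life of the parent compound was determined.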

Cannabinoid receptor 2 (Homo sapiens, UniProt P34972), sequence (P34972 whole entry): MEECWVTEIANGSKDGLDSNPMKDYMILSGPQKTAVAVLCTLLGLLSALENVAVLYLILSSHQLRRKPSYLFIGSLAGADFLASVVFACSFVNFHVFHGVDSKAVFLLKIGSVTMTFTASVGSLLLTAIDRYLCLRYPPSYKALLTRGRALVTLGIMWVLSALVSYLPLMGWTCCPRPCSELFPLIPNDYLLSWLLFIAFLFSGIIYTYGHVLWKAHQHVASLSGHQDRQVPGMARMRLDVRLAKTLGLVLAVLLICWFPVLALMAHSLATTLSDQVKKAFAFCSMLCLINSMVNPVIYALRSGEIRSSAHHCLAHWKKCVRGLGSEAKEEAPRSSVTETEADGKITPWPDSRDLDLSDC
Cannabinoid receptor 2 (Mus musculus, UniProt P47936), sequence (P47936 whole entry): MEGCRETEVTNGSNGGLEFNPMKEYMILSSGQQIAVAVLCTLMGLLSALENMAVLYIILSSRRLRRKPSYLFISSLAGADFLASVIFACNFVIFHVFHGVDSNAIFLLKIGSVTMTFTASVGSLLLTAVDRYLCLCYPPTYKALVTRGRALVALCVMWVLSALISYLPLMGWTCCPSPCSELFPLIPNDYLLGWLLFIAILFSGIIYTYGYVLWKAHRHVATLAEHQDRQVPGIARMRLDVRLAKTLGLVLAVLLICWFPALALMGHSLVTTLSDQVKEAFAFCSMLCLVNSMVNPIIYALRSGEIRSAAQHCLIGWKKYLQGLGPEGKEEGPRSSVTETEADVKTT
T1 sequence (P20272 whole entry): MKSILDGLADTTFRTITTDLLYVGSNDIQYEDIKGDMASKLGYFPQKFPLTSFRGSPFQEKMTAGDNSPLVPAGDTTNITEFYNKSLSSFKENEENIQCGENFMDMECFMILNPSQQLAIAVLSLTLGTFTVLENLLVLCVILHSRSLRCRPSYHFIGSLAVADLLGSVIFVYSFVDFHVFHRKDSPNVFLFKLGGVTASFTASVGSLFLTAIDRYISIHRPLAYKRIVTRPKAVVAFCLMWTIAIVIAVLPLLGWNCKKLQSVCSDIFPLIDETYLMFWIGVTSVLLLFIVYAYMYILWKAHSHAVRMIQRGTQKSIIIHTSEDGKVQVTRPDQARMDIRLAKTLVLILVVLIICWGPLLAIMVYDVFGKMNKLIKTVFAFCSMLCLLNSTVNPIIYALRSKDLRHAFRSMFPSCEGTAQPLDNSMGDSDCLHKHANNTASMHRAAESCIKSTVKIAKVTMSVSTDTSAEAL
Cannabinoid receptor 1 (Rattus norvegicus), sequence (P20272 whole entry): as above

SMILES | Ki (Cannabinoid receptor 1 [1]) [nM] | Ki (Cannabinoid receptor 2 [2]) [nM] | EC50 (Cannabinoid receptor 1 [3]) [nM] | Ki (Cannabinoid receptor 2 [4]) [nM] | Ratio Ki [5] | inhibition [6] [%] | Ratio Ki [7] | half-life [8] [min]
CCCCCCC(C)(C)c1cc(O)c2c(c1)OC(C)(C)[C@@H]1CCC(=O)OC[C@@H]21 | 4.6 | 792 | 184 | 52 | 11 | 41 | 170 | 
CCCCCCC(C)(C)c1cc(O)c2c(c1)OC(C)(C)[C@H](CCC(=O)O)[C@H]2CO | > 1000 | > 1000 |  | > 1000 |  |  |  | 15.1
CCCCCCC(C)(C)c1cc(O)c2c(c1)OC(C)(C)[C@@H]1CCOC(=O)C[C@@H]21 |  |  |  | 94 |  |  |  | 
CCCCCc1cc(O)c2c(c1)OC(C)(C)[C@@H]1CCC(C)=C[C@@H]21 [DRONABINOL] |  | 40 |  |  |  |  |  | 
CCCCCCC(C)(C)c1cc(O)c2c(c1)OC(C)(C)[C@H](CCO)[C@H]2CC(=O)O | > 1000 | > 1000 |  | > 1000 |  |  |  | 
